SMILES strings stand for the structures.

Broadly, the EC50 is the concentration giving half of the maximal effect. As a reminder, the IC50 is the concentration that gives 50% inhibition. Low readings indicate greater potency, high ones weaker potency.

Experiment [1] can be described thus: Antioxidant activity assessed as protection against peroxyl radical-induced alkaline phosphatase oxidation by fluorimetric assay. Type of experiment: functional. In short, it runs like this: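 Microplate assay on pure compounds measuring protection of alkaline phosphatase (ALP) against peroxyl radical-induced loss of activity. EC50 is the antioxidant concentration that protects ALP to 50% from this loss, reported as pEC50.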

The test system of experiment [2] is Radical scavenging activity. Kind of experiment: Antioxidant activity assessed as ratio of drug concentration to DPPH concentration causing 50% DPPH radical scavenging activity […]. Type of experiment: functional. (Loss of DPPH colour is used to gauge radical scavenging.)
The next experiment relates to Plasmodium falciparum. Kind of experiment: Antiplasmodial activity against chloroquine-sensitive Plasmodium falciparum 3D7 by [3H]hypoxanthine incorporation assay. Type of experiment: functional, organism-based.

For the molecule `O=C(O[C@@H]1[C@@H](O)[C@H](c2c(O)cc3oc4cc(O)c(O)cc4c(=O)c3c2O)O[C@H](CO)[C@H]1O)c1ccc(O)cc1`, in experiment [1], the EC50 is 980 nM. Further, the Ratio in experiment [2] stood at 0.11. The same molecule showed a half-inhibitory concentration (IC50) in the experiment on Plasmodium falciparum of 26500 nM.
On to `O=C(/C=C/c1ccc(O)c(O)c1)O[C@@H]1[C@@H](O)[C@H](c2c(O)cc3oc4cc(O)c(O)cc4c(=O)c3c2O)O[C@H](CO)[C@H]1O`, for which the half-maximal effective concentration (EC50) in experiment [1] came to 1180 nM. For the same molecule, the Ratio in experiment [2] came out at 0.1.
Turning to `O=C(/C=C/c1ccccc1)O[C@@H]1[C@@H](O)[C@H](c2c(O)cc3oc4cc(O)c(O)cc4c(=O)c3c2O)O[C@H](CO)[C@H]1O`, the concentration for a half-maximal effect (EC50) in experiment [1] is 980 nM. Besides, the Ratio in experiment [2] was found to be 0.16.
As for `O=C(/C=C/c1ccc(O)cc1)O[C@@H]1[C@@H](O)[C@H](c2c(O)cc3oc4cc(O)c(O)cc4c(=O)c3c2O)O[C@H](CO)[C@H]1O`, the EC50 in experiment [1] worked out at 830 nM. Moreover, in experiment [2], the Ratio is 0.16. In the experiment with Plasmodium falciparum, this molecule came in with a 50% inhibitory concentration (IC50) of 18100 nM.
`O=c1c(O)c(-c2ccc(O)c(O)c2)oc2cc(O)cc(O)c12` [QUERCETIN]: in experiment [1], the concentration giving a half-maximal response (EC50) came out at 1000 nM. Besides, the Ratio in experiment [2] is 0.092.
In the case of `O=C(/C=C/c1ccc(O)cc1)OC[C@H]1O[C@@H](c2c(O)cc3oc4cc(O)c(O)cc4c(=O)c3c2O)[C@H](O)[C@@H](O)[C@@H]1O`, the EC50 in experiment [1] amounted to 1480 nM. The Ratio in experiment [2] was 0.23. The same molecule registered a concentration for half-maximal inhibition (IC50) in the experiment with Plasmodium falciparum of over 38200 nM.
`O=c1c2cc(O)c(O)cc2oc2cc(O)c([C@@H]3O[C@H](CO)[C@@H](O)[C@H](O)[C@H]3O)c(O)c12` [MANGIFERIN]: the concentration giving a half-maximal response (EC50) in experiment [1] was 1260 nM. Also, the Ratio in experiment [2] turned out to be 0.12. Moreover, inhibition with Plasmodium falciparum was half-maximal at 23800 nM (IC50).

The values above are taken from ChEMBL document CHEMBL1154138, “Antioxidant C-glucosylxanthones from the leaves of Arrabidaea patellifera” (J Nat Prod, 2008).
